According to ChEMBL document CHEMBL1126616, “1,2-Cyclomethylenecarboxylic monoamide hydroxamic derivatives. A novel class of non-amino acid angiotensin converting enzyme inhibitors” (J Med Chem, 1993):

T1: Angiotensin-converting enzyme (Rattus norvegicus, UniProt P47820)
T1 sequence (P47820 whole entry): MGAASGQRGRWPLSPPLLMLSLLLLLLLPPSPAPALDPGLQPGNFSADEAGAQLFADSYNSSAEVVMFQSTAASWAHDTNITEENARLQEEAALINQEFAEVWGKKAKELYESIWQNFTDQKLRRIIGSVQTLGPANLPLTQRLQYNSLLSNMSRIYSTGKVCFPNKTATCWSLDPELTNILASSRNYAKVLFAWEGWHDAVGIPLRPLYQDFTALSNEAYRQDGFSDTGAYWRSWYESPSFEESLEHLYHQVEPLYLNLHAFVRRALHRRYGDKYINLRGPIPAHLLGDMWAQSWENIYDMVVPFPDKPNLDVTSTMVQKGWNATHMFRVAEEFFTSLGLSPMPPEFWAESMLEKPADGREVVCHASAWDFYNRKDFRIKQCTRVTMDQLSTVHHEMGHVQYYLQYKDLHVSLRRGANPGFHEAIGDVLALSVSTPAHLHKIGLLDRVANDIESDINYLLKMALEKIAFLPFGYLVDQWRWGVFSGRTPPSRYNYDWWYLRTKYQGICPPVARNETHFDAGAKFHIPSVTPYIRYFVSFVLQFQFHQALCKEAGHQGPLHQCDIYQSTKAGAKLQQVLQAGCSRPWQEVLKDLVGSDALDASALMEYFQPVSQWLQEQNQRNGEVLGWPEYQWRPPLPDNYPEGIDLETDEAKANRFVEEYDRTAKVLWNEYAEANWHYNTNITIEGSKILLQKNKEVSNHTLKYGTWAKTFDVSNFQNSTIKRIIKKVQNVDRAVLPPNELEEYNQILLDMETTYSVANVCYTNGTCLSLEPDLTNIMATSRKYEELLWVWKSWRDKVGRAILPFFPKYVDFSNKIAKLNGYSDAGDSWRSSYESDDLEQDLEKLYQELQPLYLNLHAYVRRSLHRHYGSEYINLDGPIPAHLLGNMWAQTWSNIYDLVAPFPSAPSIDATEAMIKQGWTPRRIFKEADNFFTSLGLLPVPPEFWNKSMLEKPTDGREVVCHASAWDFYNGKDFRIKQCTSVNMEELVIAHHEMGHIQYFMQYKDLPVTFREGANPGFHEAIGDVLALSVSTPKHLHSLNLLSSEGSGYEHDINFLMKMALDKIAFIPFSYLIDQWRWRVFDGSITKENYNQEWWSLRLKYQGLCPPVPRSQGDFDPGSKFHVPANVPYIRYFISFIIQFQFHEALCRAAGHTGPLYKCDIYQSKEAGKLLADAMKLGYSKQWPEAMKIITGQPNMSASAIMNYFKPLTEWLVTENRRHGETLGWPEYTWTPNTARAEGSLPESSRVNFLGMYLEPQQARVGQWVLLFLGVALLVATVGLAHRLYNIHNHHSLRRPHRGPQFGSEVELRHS

B1: Angiotensin-converting enzyme (Rattus norvegicus), P47820 (protein)
chain: T1 sequence (P47820 whole entry)

Experiments:
[1] = target: T1, Angiotensin-converting enzyme; experiment: In vitro inhibitory activity against rat serum angiotensin I converting enzyme using hippuryl-glycyl-glycine as substrate; format: cell-free
Rattus norvegicus [2] = organism: Rattus norvegicus; experiment: Maximum rate for the hydrolysis of hippuryl-glycyl-glycine by rat serum ACE at the concentration of 12 nM; format: ADME; settings: 0.012 µM
Outline: (§1)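 For rat serum ACE kinetics, the dependence of hippurylglycylglycine hydrolysis rate on substrate concentration was measured at increasing inhibitor concentrations. Apparent Km and Vmax were derived for each inhibitor level.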

Rattus norvegicus [3] = organism: Rattus norvegicus; experiment: Maximum rate for the hydrolysis of hippuryl-glycyl-glycine by rat serum ACE at the concentration of 3 nM; format: ADME; settings: 0.003 µM; outline: as §1
Rattus norvegicus [4] = organism: Rattus norvegicus; experiment: Maximum rate for the hydrolysis of hippuryl-glycyl-glycine by rat serum ACE; format: ADME; outline: as §1
Rattus norvegicus [5] = organism: Rattus norvegicus; experiment: Maximum rate for the hydrolysis of hippuryl-glycyl-glycine by rat serum ACE at the concentration of 6 nM (mean +/- SEM); format: ADME; settings: 0.006 µM; outline: as §1
[6] = substrate: CN(CC(=O)NO)C(=O)C1CCCCC1C(=O)O; experiment: Michaelis-Menten's constant for the hydrolysis of hippuryl-glycyl-glycine by rat serum ACE at the concentration of 12 nM; format: cell-free; outline: as §1
[7] = substrate: CN(CC(=O)NO)C(=O)C1CCCCC1C(=O)O; experiment: Michaelis-Menten's constant for the hydrolysis of hippuryl-glycyl-glycine by rat serum ACE at the concentration of 3 nM; outline: as §1
[8] = substrate: CN(CC(=O)NO)C(=O)C1CCCCC1C(=O)O; experiment: Michaelis-Menten's constant for the hydrolysis of hippuryl-glycyl-glycine by rat serum ACE; format: cell-free; outline: as §1
[9] = substrate: CN(CC(=O)NO)C(=O)C1CCCCC1C(=O)O; experiment: Michaelis-Menten's constant for the hydrolysis of hippuryl-glycyl-glycine by rat serum Angiotensin I Converting Enzyme at the concentration of 6 nM; format: cell-free; outline: as §1

Molecule | IC50 [1] [nM] | also measured
O=C(O)C1CCCCC1C(=O)CCS (stereo unspecified) | 1400 | 
O=C(O)CNC(=O)C1CCCCC1C(=O)O (stereo unspecified) | > 150000 | 
CCCN(CC(=O)O)C(=O)C1CCCCC1C(=O)O (stereo unspecified) | > 150000 | 
CN(CC(=O)NOCc1ccccc1)C(=O)C1CCCC1C(=O)O (stereo unspecified) | > 150000 | 
O=C(O)C1CCCC1C(=O)NCCS (stereo unspecified) | 11000 | 
O=C(O)CCC(=O)N1CCCC1C(=O)O (stereo unspecified) | 624000 | 
CC(CC(=O)NO)C(=O)N1CCC[C@H]1C(=O)O (stereo partly specified) | 600 | 
CN(CC(=O)NO)C(=O)C1CCCC1C(=O)O (stereo unspecified) | 1400 | 
CN(CC(=O)O)C(=O)C1CCCCC1C(=O)O (cis isomer) | > 150000 | 
CCCN(CC(=O)NO)C(=O)C1CCCCC1C(=O)O (cis isomer) | 400 | 
CN(CC(=O)NOCc1ccccc1)C(=O)C1CCCCC1C(=O)O (cis isomer) | > 150000 | 
O=C(CNC(=O)C1CCCCC1C(=O)O)NOCc1ccccc1 (cis isomer) | > 150000 | 
CCN(CC(=O)NOCc1ccccc1)C(=O)C1CCCCC1C(=O)O (cis isomer) | > 150000 | 
O=C(CNC(=O)C1CCCCC1C(=O)O)NO (cis isomer) | 3000 | 
CCN(CC(=O)NO)C(=O)C1CCCCC1C(=O)O (cis isomer) | 57 | 
CCN(CC(=O)O)C(=O)C1CCCC1C(=O)O (cis isomer) | > 150000 | 
CN(CC(=O)NO)C(=O)C1CCCCC1C(=O)O (cis isomer) | 12 | 
CCN(CC(=O)O)C(=O)C1CCCCC1C(=O)O (stereo in doubt; 7d) | 75000 | 
CCN(CC(=O)O)C(=O)C1CCCCC1C(=O)O (stereo in doubt; 7e) | 97000 | 
O=C(O)C1CCCCC1C(=O)NCCS (stereo in doubt; 8b) | 10000 | 

Molecule | IC50 [1] [nM] | also measured
O=C(CNC(=O)C1CCCCC1C(=O)O)NOCc1ccccc1 (stereo in doubt; 9b) | > 150000 | 
CN(CC(=O)NOCc1ccccc1)C(=O)C1CCCCC1C(=O)O (stereo in doubt; 9e) | > 150000 | 
CCN(CC(=O)NO)C(=O)C1CCCCC1C(=O)O (stereo in doubt; 10g) | 18 | 
CN(CC(=O)NO)C(=O)C1CCCCC1C(=O)O (stereo in doubt; 16a) | 23500 | 
CN(CC(=O)NO)C(=O)C1CCCCC1C(=O)O (stereo in doubt; 16b) | 24 | 
CCN(CC(=O)NO)C(=O)C1CCCCC1C(=O)O (stereo in doubt; 16c) | 2900 | 
CN(CC(=O)NO)C(=O)C1CCCCC1C(=O)O (stereo in doubt; 21a) | 7 | Vmax (Rattus norvegicus [2]): 1.36 uM min-1 ml-1; Vmax (Rattus norvegicus [3]): 1.25 uM min-1 ml-1; Vmax (Rattus norvegicus [4]): 1.31 uM min-1 ml-1; Vmax (Rattus norvegicus [5]): 1.16 uM min-1 ml-1
CN(CC(=O)NO)C(=O)C1CCCCC1C(=O)O (stereo in doubt; 21b) | 1800 | 
CCN(CC(=O)NO)C(=O)C1CCCCC1C(=O)O (stereo in doubt; 21c) | 28 | 
CCN(CC(=O)NO)C(=O)C1CCCCC1C(=O)O (stereo in doubt; 21d) | 2900 | 
O=C(O)C1CCCCC1C(=O)CCS (trans isomer) | 1700 | 
CCCN(CC(=O)NO)C(=O)C1CCCCC1C(=O)O (trans isomer) | 150 | 
CCN(CC(=O)NOCc1ccccc1)C(=O)C1CCCCC1C(=O)O (trans isomer) | > 150000 | 
O=C(CNC(=O)C1CCCCC1C(=O)O)NO (trans isomer) | 1500 | 
O=C(O)C1CCCCC1C(=O)NCCS (trans isomer) | > 150000 | 
CCN(CC(=O)NO)C(=O)C1CCCCC1C(=O)O (trans isomer) | 14 | 
CC(C)N(CC(=O)NO)C(=O)C1CCCCC1C(=O)O (trans isomer) | 500 | 
CN(CC(=O)NO)C(=O)C1CCCCC1C(=O)O (trans isomer) | 45 | 
B1 |  | Km [6]: 129 mM; Km [7]: 43 mM; Km [8]: 21 mM; Km [9]: 62 mM
